{"source": "ChEMBL document CHEMBL1275442", "about": "“Pharmacokinetics and tissue distribution of anidulafungin in rats” (Antimicrob Agents Chemother, 2008)", "type_in_all_cases": "ADME, organism-based", "key": {"[1]": {"test_system": "Zone of skin", "assay": "Drug level in Long Evans rat skin assessed as radioactivity per gram of tissue at 5 mg/kg, iv administered as single bolus dose measured 0.5 hrs postdose by autoradiography", "set-up": "dose 5 mg/kg, route intravenous", "conditions": "in vivo", "summary_of_the_method": "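Male pigmented Long Evans (HsdBlu:LE) rats, 7.5 weeks old and 202 to 217 g, got a single iv dose of [14C]anidulafungin at 5 mg/kg. One rat per time point (0.5, 6, 12, 24, 72, 168 h) was euthanised by isoflurane and cardiac-puncture exsanguination. Sagittal whole-body sections were quantified by phosphorimaging. Samples were thickness-corrected, and concentrations (μg eq/g) were interpolated from least-squares standard curves.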"}, "[2]": {"test_system": "Liver", "assay": "Drug level in Long Evans rat liver assessed as high disposition of radioactivity per gram of tissue at 5 mg/kg, iv administered as single bolus dose measured 72 hrs postdose by autoradiography", "set-up": "dose 5 mg/kg, route intravenous", "conditions": "in vivo", "summary_of_the_method": "(§1)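 Male pigmented Long Evans (HsdBlu:LE) rats, 7.5 weeks old, 202 to 217 g, single iv [¹⁴C]anidulafungin; one rat per sampling time. Euthanized by isoflurane and cardiac-puncture exsanguination. Sagittal whole-body sections quantified by phosphorimaging autoradiography, single samples corrected for section thickness across multiple sections per tissue. Concentrations (μg eq/g drug-derived radioactivity) interpolated from least-squares standard curves per scan.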"}, "[3]": {"test_system": "Kidney", "assay": "Drug level in Long Evans rat kidney assessed as low disposition of radioactivity per gram of tissue at 5 mg/kg, iv administered as single bolus dose measured 72 hrs postdose by autoradiography", "set-up": "dose 5 mg/kg, route intravenous", "conditions": "in vivo", "summary_of_the_method": "as §1"}, "[4]": {"assay": "Tmax in F344 rat spleen at 5 mg/kg, iv administered as single bolus dose by HPLC method", "set-up": "dose 5 mg/kg, route intravenous", "summary_of_the_method": "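F344 males, 10 to 11 weeks old and 223.6 to 243.8 g, got a single 5 mg/kg iv dose of [14C]anidulafungin over about 5 min. Plasma and tissues were collected predose and at 0.083 to 72 h, n = 3 per time point. Parent drug was quantified by HPLC-UV, with LLOQ/ULOQ of 20/5,120 ng/ml in plasma and 220/56,320 ng/g in tissue. Noncompartmental parameters came from a composite mean concentration-time profile.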"}, "[5]": {"test_system": "Kidney", "assay": "Cmax in F344 rat kidney assessed as total compound-derived radioactivity per gram of tissue at 5 mg/kg, iv administered as single bolus dose after 30 mins by HPLC method", "set-up": "dose 5 mg/kg, route intravenous", "conditions": "in vivo, 0.5 h", "summary_of_the_method": "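Same F344 study: single 5 mg/kg IV [¹⁴C]anidulafungin given over about 5 min. Total drug-derived radioactivity (parent plus metabolites) counted by liquid scintillation, in […]. Noncompartmental analysis of the composite mean profile.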"}, "[6]": {"test_system": "Kidney", "assay": "Drug level in Long Evans rat kidney assessed as high disposition of radioactivity per gram of tissue at 5 mg/kg, iv administered as single bolus dose measured 24 hrs postdose by autoradiography", "set-up": "dose 5 mg/kg, route intravenous", "conditions": "in vivo", "summary_of_the_method": "as §1"}, "[7]": {"test_system": "Cerebrospinal fluid", "assay": "Half life in F344 rat cerebrospinal fluid assessed as total compound-derived radioactivity at 5 mg/kg, iv administered as single bolus dose […]", "set-up": "dose 5 mg/kg, route intravenous", "conditions": "in vivo", "summary_of_the_method": "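Male F344 rats, 10 to 11 weeks old and 223.6 to 243.8 g, got one iv dose of [14C]anidulafungin at 5 mg/kg over about 5 min. Blood, CSF, kidney, liver, lung, quadriceps, spleen and skin were sampled predose and at 0.083 to 72 h, 3 rats per time. Total radioactivity (parent plus metabolites) was measured by liquid scintillation counting. Parameters were noncompartmental, from a composite mean profile.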"}, "[8]": {"test_system": "Kidney", "assay": "AUC (0 to 24 hrs) in F344 rat kidney at 5 mg/kg, iv administered as single bolus dose", "set-up": "time < 24 hr, dose 5 mg/kg, route intravenous", "conditions": "in vivo", "summary_of_the_method": "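Male F344 rats, 10–11 weeks, 223.6–243.8 g, given one IV dose of [¹⁴C]anidulafungin, 5 mg/kg, over about 5 min. Tissues and blood sampled at 0.083–72 h (n = 3 rats per time). Parent drug measured by HPLC; LLOQ/ULOQ were 20/5,120 ng/ml for plasma and 220/56,320 ng/g for tissue. Noncompartmental parameters taken from the composite mean profile.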"}}}
{"smiles": "CCCCCOc1ccc(-c2ccc(-c3ccc([14C](=O)N[C@H]4C[C@@H](O)[C@@H](O)NC(=O)[C@@H]5[C@@H](O)[C@@H](C)CN5C(=O)[C@H]([C@@H](C)O)NC(=O)[C@H]([C@H](O)[C@@H](O)c5ccc(O)cc5)NC(=O)[C@@H]5C[C@@H](O)CN5C(=O)[C@H]([C@@H](C)O)NC4=O)cc3)cc2)cc1", "note": "[14C-ANIDULAFUNGIN]", "values": [{"measurement": "Drug uptake", "setting": "[1]", "result": 5.42, "unit": "ugequiv"}, {"measurement": "Drug uptake", "setting": "[2]", "result": 16.9, "unit": "ugequiv"}, {"measurement": "Drug uptake", "setting": "[3]", "result": 1.97, "unit": "ugequiv"}, {"measurement": "Tmax", "setting": "[4]", "result": 30, "unit": "min"}, {"measurement": "Cmax", "setting": "[5]", "result": 19.63, "unit": "ugequiv/g"}, {"measurement": "Drug uptake", "setting": "[6]", "result": 12.57, "unit": "ugequiv"}, {"measurement": "t1/2", "setting": "[7]", "result": 53.8, "unit": "h"}, {"measurement": "AUC", "setting": "[8]", "result": 517.32, "unit": "µg·h/g"}]}
